Results taken from ChEMBL document CHEMBL5653620, “Activating the Wnt/β-Catenin Pathway for the Treatment of Melanoma--Application of LY2090314, a Novel Selective Inhibitor of Glycogen Synthase Kinase-3” (PLoS One, 2015).
Active and inactive are the calls of the source. The rule behind the calls is not given here.

Legend:
[1] = molecular target: T1, Glycogen synthase kinase-3 (Homo sapiens) (UniProt P49840+P49841); assay: Inhibition of GSK3 in human A-375 cells assessed as increase Axin2 mRNA expression level at 20 nM by RT-PCR analysis; format: cell-based; details: time 0.5-8 hrs, TDE = time-dependent effect
Method in brief: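 A375 cells seeded at 500,000/well and adhered overnight. Medium was replaced and the compound added at the set concentration and time. Total RNA isolated with an on-column DNase step. Axin2 mRNA quantified by real-time PCR using the standard curve method.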

[2] = molecular target: T1, Glycogen synthase kinase-3 (Homo sapiens); assay: Inhibition of GSK3 in human M14 cells assessed as increase in free beta-catenin at 20 nM for 48 hrs by immunoprecipitation analysis; format: cell-based
Method in brief: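 Free β-catenin measured as the fraction binding the E-cadherin C-terminus. Lysate (300 μg protein) incubated with 10 μg His-Flag-E-cadherin, then captured overnight at 4°C on anti-FLAG M2 affinity gel. Resin washed 3 times in lysis buffer and eluted in reducing loading buffer. Bound β-catenin detected by immunoblot.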

[3] = Antiproliferative activity against human MEXF462 cells harboring BRAF V600E mutation assessed as reduction in cell viability incubated for 72 hrs by CellTitre-Glo assay; format: functional, cell-based; details: MEXF462, 72 h
Method in brief: (§1)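 Cells seeded at 2,000 per well and left to adhere overnight. After 24 h, medium was switched to growth medium with 2% FBS. Test agent was added at 0.5 nmol/L to 10 μmol/L for 72 h. Viability was read by CellTiter-Glo luminescence. IC50 came from nonlinear regression sigmoidal dose-response fits.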

[4] = test system: SK-MEL-28; assay: Antiproliferative activity against human SK-MEL-28 cells harboring BRAF V600E mutation assessed as reduction in cell viability incubated for 72 hrs by CellTitre-Glo assay; format: functional, cell-based; details: SK-MEL-28, 72 h; method in brief: as §1
[5] = test system: M14; assay: Induction of apoptosis in human M14 cells assessed as increase in caspase3/7 activation at 5 to 40 nM after 72 hrs by Caspase-Glo assay; format: functional, cell-based; details: dose 5-40 nM
Method in brief: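 Cells were plated at 2,000 per well and allowed to adhere overnight. Medium was then replaced with growth medium containing 2% FBS, and cells were exposed to agent for 72 h. Caspase 3/7 activity was measured by Caspase-Glo luminescence.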

[6] = test system: A-375; assay: Induction of apoptosis in human A-375 cells assessed as increase in cleave-PARP protein expression at 5 to 15 nM after 72 hrs by sandwich ELISA analysis; format: functional, cell-based; details: dose 5-15 nM
Method in brief: (§2)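 Cells were plated at 250,000 per well in 6-well plates and left overnight. Fresh medium containing agent at 5 or 15 nM final was added for 72 h. Cleaved PARP (Asp214) was measured by sandwich ELISA on 50 μg total protein and expressed relative to DMSO-treated cells.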

[7] = test system: M14; assay: Induction of apoptosis in human M14 cells assessed as increase in cleave-PARP protein expression at 5 to 15 nM after 72 hrs by sandwich ELISA analysis; format: functional, cell-based; details: dose 5-15 nM; method in brief: as §2
[8] = test system: HCT-116; assay: Antiproliferative activity against human HCT-116 assessed as reduction in cell viability incubated for 72 hrs by CellTitre-Glo assay; format: functional, cell-based; details: HCT-116, 72 h; method in brief: as §1
[9] = test system: NCI-H2030; assay: Antiproliferative activity against human H2030 assessed as reduction in cell viability incubated for 72 hrs by CellTitre-Glo assay; format: functional, cell-based; details: NCI-H2030, 72 h; method in brief: as §1
[10] = test system: MDA-MB-231; assay: Antiproliferative activity against human MDA-MB-231 assessed as reduction in cell viability incubated for 72 hrs by CellTitre-Glo assay; format: functional, cell-based; details: MDA-MB-231, 72 h; method in brief: as §1
[11] = test system: MCF7; assay: Antiproliferative activity against human MCF7 assessed as reduction in cell viability incubated for 72 hrs by CellTitre-Glo assay; format: functional, cell-based; details: MCF7, 72 h; method in brief: as §1
[12] = test system: BXPC-3; assay: Antiproliferative activity against human BXPC-3 assessed as reduction in cell viability incubated for 72 hrs by CellTitre-Glo assay; format: functional, cell-based; details: BXPC-3, 72 h; method in brief: as §1
[13] = test system: LNCaP; assay: Antiproliferative activity against human LNCaP assessed as reduction in cell viability incubated for 72 hrs by CellTitre-Glo assay; format: functional, cell-based
Method in brief: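 Cells seeded at 2,000/well, adhered overnight, then given medium with 2% FBS containing test agents at 0.5 nmol/L to 10 μmol/L for 72 h. Viability read by CellTiter-Glo luminescence. IC50 derived by nonlinear regression with a sigmoidal dose-response fit.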

[14] = test system: M14; assay: Antiproliferative activity against human M14 cells over expressing Dominant/negative TCF4 assessed as reduction in cell viability incubated for 72 hrs by CellTitre-Glo assay; format: functional, cell-based
[15] = test system: A-375; assay: Antiproliferative activity against human A-375 cells transfected with GSK3alpha shRNA assessed as reduction in cell viability at 4.5 nM incubated for 72 hrs by CellTitre-Glo assay; format: functional, cell-based
[16] = test system: M14; assay: Antiproliferative activity against human vemurafenib-resistant M14 cells harboring BRAF V600E mutation assessed as reduction in cell viability incubated for 72 hrs by CellTitre-Glo assay; format: functional, cell-based; details: M14, 72 h
Method in brief: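 Resistant A375 or M14 lines were derived by growth in vemurafenib over 3 months. Cells were seeded at 2,000 per well and allowed to adhere overnight, then moved to 2% FBS growth medium. Agents were added at 0.5 nmol/L–10 μmol/L for 72 h. Viability was read by CellTiter-Glo, and IC50 was taken from sigmoidal nonlinear regression.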

[17] = molecular target: T1, Glycogen synthase kinase-3 (Homo sapiens); assay: Inhibition of GSK3 in human vemurafenib-resistant A-375 cells assessed as increase beta-catenin stabilization at 20 nM up to 8 hrs by western blot analysis; format: cell-based
Method in brief: (§3)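 Vemurafenib-resistant A375 cells were selected by 3 months' growth in vemurafenib, then treated for up to 8 h. Lysed in Triton X100/Tris pH 7.5/NaCl/EDTA/EGTA buffer with protease/phosphatase inhibitors, freeze-thawed and sonicated. Equal protein run on 4–20% SDS-PAGE and blotted to nitrocellulose. Antibodies at 1:1000 in 1% BSA overnight at 4°C, HRP anti-rabbit secondary, chemiluminescence.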

[18] = test system: vemurafenib-resistant A-375; assay: Effect on RAS signaling in human vemurafenib-resistant A-375 cells assessed as effect on phosphorylation of MEK at 20 nM measured up to 8 hrs by western blot analysis; format: cell-based
Method in brief: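 Parental and vemurafenib-resistant A375 cells were treated for up to 8 h. Lysis was on ice in 1% Triton X100, 25 mM Tris pH 7.5, 150 mM NaCl, EDTA/EGTA and protease/phosphatase inhibitors. Proteins were run on 4–20% SDS-PAGE and blotted to nitrocellulose. pMEK antibody was used at 1:1000 overnight at 4°C, with HRP secondary and chemiluminescence detection.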

[19] = molecular target: T1, Glycogen synthase kinase-3 (Homo sapiens); assay: Inhibition of GSK3 in human vemurafenib-resistant A-375 cells assessed as increase in phosphorylation of JNK at 20 nM measured up to 8 hrs by western blot analysis; format: cell-based; method in brief: as §3
[20] = Toxicity in CD1 nu/nu mouse xenografted with human A-375 cells assessed as effect on body weight at 2.5 to 25 mg/kg, iv q3d; format: organism-based; details: in vivo, dose 2.5-25 mg/kg
Method in brief: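 Female 6–8 week athymic nude mice received 5 million A375 cells s.c. in the flank with matrigel (1:1). At tumors of ~100 mm2, mice were randomized to agent 25 mg/kg i.v. Q3D or vehicle (20% Captisol/0.01N HCl). Caliper tumor volume ((a2 x b)/2) and body weight were recorded twice weekly. Repeated-measures ANOVA was fit by mixed model.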

T1 sequence (P49840 whole entry, looked up): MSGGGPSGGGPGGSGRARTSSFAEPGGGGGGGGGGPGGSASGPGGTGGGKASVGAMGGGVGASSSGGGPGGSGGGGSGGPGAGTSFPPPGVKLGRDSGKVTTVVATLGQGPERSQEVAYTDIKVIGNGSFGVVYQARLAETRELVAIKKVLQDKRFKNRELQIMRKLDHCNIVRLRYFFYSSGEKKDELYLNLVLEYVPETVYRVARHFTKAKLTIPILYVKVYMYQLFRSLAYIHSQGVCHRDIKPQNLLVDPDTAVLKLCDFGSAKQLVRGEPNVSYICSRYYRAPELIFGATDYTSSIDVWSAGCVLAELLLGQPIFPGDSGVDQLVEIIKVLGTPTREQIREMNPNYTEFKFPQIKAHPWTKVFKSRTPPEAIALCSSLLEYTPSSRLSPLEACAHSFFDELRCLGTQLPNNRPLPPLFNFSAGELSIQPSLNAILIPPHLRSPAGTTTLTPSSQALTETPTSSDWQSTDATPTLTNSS
T1 sequence (P49841 whole entry, looked up): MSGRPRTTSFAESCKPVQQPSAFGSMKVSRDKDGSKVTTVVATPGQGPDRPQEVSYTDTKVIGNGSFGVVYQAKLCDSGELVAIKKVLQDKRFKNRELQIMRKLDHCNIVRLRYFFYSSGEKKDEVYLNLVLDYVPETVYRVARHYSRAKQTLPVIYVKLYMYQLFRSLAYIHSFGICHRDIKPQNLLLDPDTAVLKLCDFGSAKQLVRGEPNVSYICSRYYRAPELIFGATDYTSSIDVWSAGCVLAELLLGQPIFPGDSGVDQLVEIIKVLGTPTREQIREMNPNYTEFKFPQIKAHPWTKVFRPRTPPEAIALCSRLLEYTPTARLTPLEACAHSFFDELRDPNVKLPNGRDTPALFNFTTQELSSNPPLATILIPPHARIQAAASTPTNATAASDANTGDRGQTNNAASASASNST

inhibition [1]: Tde
inhibition [2]: Active
IC50 [4]: > 10000 nM
IC50 [8]: 10500 nM
IC50 [9]: 9440 nM
IC50 [10]: > 20000 nM
IC50 [11]: > 20000 nM
IC50 [12]: 430 nM
IC50 [13]: 150 nM
inhibition [17]: Active
inhibition [19]: Active
SMILES: O=C1NC(=O)C(c2cnc3ccccn23)=C1c1cn2c3c(cc(F)cc13)CN(C(=O)N1CCCCC1)CC2 [LY-2090314]
IC50 [3]: 12 nM
Activity [5]: Active
Activity [6]: Active
Activity [7]: Active
Activity [14]: inactive
Activity [15]: inactive
IC50 [16]: 7 nM
Activity [18]: inactive
Activity [20]: Non-Toxic
